These results are taken from ChEMBL document CHEMBL4513216, “Probing the Open Global Health Chemical Diversity Library for Multistage-Active Starting Points for Next-Generation Antimalarials” (ACS Infect Dis, 2020).

This series is described as follows: Toxicity liver stage against HepG2, at 10uM. The class given is cell-based. Also on record: test concentration 10 uM, cell line HepG2-A16-CD81EGFP. The following applies: human, HepG2-A16-CD81EGFP cells; read-out: INHIBITION
Summed up:
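Uninfected HepG2-A16-CD81EGFP cells, 3 × 10^3 per well, 1536-well, plated on prespotted compound at 10 μM final, parasite-free screening media added to match infected plates; puromycin 10 μM positive, DMSO 0.5% negative; run in parallel with 48 h PbLuc assay at 37 °C, 5% CO2; viability by CellTiter-Glo luminescence, normalized to controls.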
Turning to `COc1ccccc1C1(C(=O)NCCN2CCOCC2)CCOCC1`, the cytotoxicity at 10 µM was -11.6%. Regarding `CCOCC(O)CN1CCN(C(=O)c2ccc(OC)cc2F)CC1` (stereo not given), the cytotoxicity at 10 µM was -11.9%.

For `CCCNC(=O)C(C)Nc1ccc(OCC)cc1` (stereo not given) [PROPETAMIDE], the cytotoxicity at 10 µM was 8.84%.

As for `CN(Cc1ccc(F)cc1)C(=O)NCc1nnc2n1CCCCC2`, the cytotoxicity at 10 µM was -10.1%. Under `CC(C)(C)C(=O)N1CCN(Cn2nccc2-c2cccnc2)CC1` stands 8.27%; under `CC(C)c1ccc(OCCC(=O)N2CCCC(C(N)=O)C2)cc1` (stereo not given), -11.7%; under `Cc1nnc2n1CCN(C(=O)c1cnc3c(cnn3CC(C)C)c1)C2`, -8.72%. Under `O=C(CCCn1cncn1)NC1(c2ccccc2)CCC1` stands -11.5%; under `Cc1nsc(NC(=O)NC2(CN3CCOCC3)CCCCC2)n1`, -3.82%. Regarding `CCCc1nc(N2CCCC(C)C2)c2c(n1)c(C)nn2CC` (stereo not given), the cytotoxicity at 10 µM was determined as 15.6%.

In the case of `O=C(NCc1ccccn1)[C@H]1COC[C@H]2CN(C3CCCC3)C[C@H]21`, the cytotoxicity at 10 µM is -73.6%.

`O=C(NC1CC1)N1CCc2ccc(=O)n(Cc3cccnc3)c2CC1`: the cytotoxicity at 10 µM came out at 0.995%. To `COC1CCN(CCNC(=O)NC(C)c2cccc(Cl)c2)CC1` (stereo not given) belongs -2.46%; to `Cc1noc([C@@H]2C[C@@H]3CCN(CC4CC4)C[C@H]3O2)n1`, -139%. On to `Cc1cc(CN2CCN(C(=O)NCc3ccc(C)s3)CC2)on1`, for which the cytotoxicity at 10 µM was -4.56%.

In the case of `COCCNC(=O)NCc1ccc(-n2ccc(C(F)(F)F)n2)cc1`, the cytotoxicity at 10 µM was -7.29%. Turning to `CC1CCN(CCNC(=O)C2CCN(C(=O)NC(C)C)CC2)CC1`, the cytotoxicity at 10 µM is 8.21%. For the compound `CCS(=O)(=O)N1CCc2ccc(NC(=O)Nc3cccc(C)c3)cc21`, the cytotoxicity at 10 µM amounted to 42.3%. On to `COc1cccc(CCC(=O)Nc2ccn(C)n2)c1OC`, for which the cytotoxicity at 10 µM was -2.14%. To `CCOc1ccnc(NCc2nc(C)cc(=O)[nH]2)n1` belongs -8.42%.

`N#Cc1ccccc1OCCN1CCC(C(=O)N2CCOCC2)CC1`: the cytotoxicity at 10 µM is -47.2%.

As to `CCc1nc(CN(C)C2CCN(CCc3cccs3)C2)no1` (stereo not given), the cytotoxicity at 10 µM is -8.7%. Under `CCOc1ccc(CN(C)C(=O)COc2ccc(C)nc2)cc1` stands 22.7%; under `CC(=O)N1CCC2(CC1)CCN(C(=O)c1ccc(F)c(C(F)(F)F)c1)C2`, -80%. As to `COc1ccc(C(C(=O)O)N2CCCN(C3CCCCC3)CC2)cn1` (stereo not given), the cytotoxicity at 10 µM was 13.3%. In the case of `Cc1cccc(C)c1NC(=O)CN(C)C(C)c1nc(C(C)(C)C)no1` (stereo not given), the cytotoxicity at 10 µM is -6.85%.

For `COc1cccc(C(=O)N2C[C@@H]3CC[C@H]2CN(Cc2cscn2)C3)c1`, the cytotoxicity at 10 µM was 1.5%. With `Cc1ccc(Sc2ccc(N3CCCC(C(=O)O)C3)nn2)cc1` (stereo not given), the cytotoxicity at 10 µM is -8.71%. `COc1cccc(OC)c1C(=O)NCC(c1cccn1C)N1CCCC1` (stereo not given): the cytotoxicity at 10 µM came to 6.89%. With `CCn1cc(-n2cc3nc(N)[nH]cc-3c2=O)cn1`, the cytotoxicity at 10 µM stood at 3.15%. Consider `COc1ncccc1CN1C[C@@H]2COC[C@]2(CNC(=O)c2ccno2)C1`, for which the cytotoxicity at 10 µM was 8.07%. Take `Cc1ccc2c(c1)C(NC(=O)N(C)C)CC21CCN(C(C)C)CC1` (stereo not given): the cytotoxicity at 10 µM is -0.493%. For the compound `Clc1cc(Cl)cc(CN2CCC(NCc3ncc[nH]3)CC2)c1`, the cytotoxicity at 10 µM amounted to 18.4%. In the case of `c1cncc(OC[C@]23COC[C@H]2CN(Cc2nccs2)C3)c1`, the cytotoxicity at 10 µM was -1.43%. Take `CC(C)N1C(=O)C2(CCN(C)CC2)c2cc(F)ccc21`: the cytotoxicity at 10 µM is -110%. For the compound `Cc1cc(C)n(-c2cncc(NCCC(=O)NC(C)C)n2)n1`, the cytotoxicity at 10 µM worked out at 1.06%. With `Cn1cnc(S(=O)(=O)NCCCN2CCCC2)c1Cl`, the cytotoxicity at 10 µM was -11.6%.

`COc1ccc(NC(=O)CCC2CCCN(Cc3ncon3)C2)cc1Cl` (stereo not given): the cytotoxicity at 10 µM is -6.12%.

`COc1ccc(CN2CCC(C(N)=O)CC2)cc1SC(F)(F)F`: the cytotoxicity at 10 µM was -20.3%. Under `CC(C)C[C@H]1CN(c2nc3c(cc2C(N)=O)CCC3)CC[C@@]1(C)O` stands -4.51%; under `c1ccc(-c2ncc(CN3CCC4(CCNCC4)C3)cn2)cc1`, -5.71%. To `Cc1cc(C)c(C(=O)NC(c2nnc3n2CCNCC3)C(C)C)c(C)c1` (stereo not given) belongs -7.01%; to `Cc1ncnc(NCc2cc3n(n2)CCCN(S(C)(=O)=O)C3)c1C`, -8.42%.

Turning to `NC(=O)COc1ccc(C(=O)NCCc2ccco2)cc1`, the cytotoxicity at 10 µM was found to be 10.1%. Consider `CCc1nn(C)c(Cl)c1CN1C[C@H](NC(=O)CCO)[C@@H](C(C)C)C1`, for which the cytotoxicity at 10 µM amounted to 11.1%. For `Cn1nccc1C(=O)NCCN1CCC(O)(c2ccc(F)cc2)CC1`, the cytotoxicity at 10 µM was 1.09%. As for `CCS(=O)(=O)c1ccccc1C(=O)NCc1ccnc(N(C)C)c1`, the cytotoxicity at 10 µM is -3.92%. For the compound `COc1cc(CNCC(O)c2ccc(C)cc2)cc2c1OCCO2` (stereo not given), the cytotoxicity at 10 µM was -6.61%. To `CS(=O)(=O)CCCSc1n[nH]c(-c2ccc3c(c2)CCC3)n1` belongs -0.0422%. To `CCN(CC)c1nc(C)cc(C(=O)Nc2cnn(CC)c2)n1` belongs -16.4%; to `Oc1ccccc1CN1CCC(n2cc(-c3ccc(F)cc3)nn2)CC1`, -2.68%; to `Cc1csc(CNc2cnn(CC(F)(F)F)c2)n1`, 5.19%. To `CS(=O)(=O)c1ccc(NCc2ccc(F)cc2)cn1` belongs 8.08%. On to `Cc1occc1C(=O)NC1CCN(C(=O)Nc2cccnc2)CC1`, for which the cytotoxicity at 10 µM is 8.98%.

For the compound `Cc1ccc(N2CCCC(N3CCC(CO)CC3)C2=O)cc1` (stereo not given), the cytotoxicity at 10 µM amounted to 0.473%.

Regarding `CC(C)(C)c1nc(CN2CCOC(Cn3cncn3)C2)cs1` (stereo not given), the cytotoxicity at 10 µM was -7.2%. In the case of `c1cc(CN2C[C@@H]3OCCN(CC4CCCO4)[C@@H]3C2)cs1` (stereo not given in full), the cytotoxicity at 10 µM was -76.9%. In the case of `CCC=C(C)C(=O)N1CSCC1C(=O)N(C)CCc1ccncc1` (stereo not given), the cytotoxicity at 10 µM was -9.72%. With `CC(C)N1CC(C(=O)N2CCc3c(nc(CC4CC4)[nH]c3=O)C2)CC1=O` (stereo not given), the cytotoxicity at 10 µM was -8.25%. As for `CC(C)Nc1nc2c(c(NC3CC3)n1)CCN(C(=O)C1CCOC1)CC2` (stereo not given), the cytotoxicity at 10 µM is -145%. `O=C(CCc1cscn1)NS(=O)(=O)c1ccc2c(c1)CCC2`: the cytotoxicity at 10 µM was -24.5%. For the compound `O=C(c1ccccn1)N1CCC(c2nccn2Cc2ccncc2)CC1`, the cytotoxicity at 10 µM is 1.94%.

Consider `CN(C)C(=O)N1C[C@@H]2COC[C@]2(c2nnc(C3CC3)o2)C1`, for which the cytotoxicity at 10 µM is -4.05%. Regarding `CCn1ncc(CN2CCCC(C(=O)c3ccc(Cl)cc3)C2)c1C` (stereo not given), the cytotoxicity at 10 µM amounted to 0.522%. In the case of `CC(C)n1cnc2c1C(C(=O)N1CCOCC1)N(CC1CC1)CC2` (stereo not given), the cytotoxicity at 10 µM amounted to 7.98%. Under `N#Cc1nc(COc2ccc3c(c2)OCO3)oc1NC1CC1` stands -43%. For `CCS(=O)(=O)N1CCc2ncnc(OC)c2CC1`, the cytotoxicity at 10 µM worked out at 6.93%. Regarding `COCC(=O)N1CCCC(c2noc3nc(C)cc(C(F)(F)F)c23)C1` (stereo not given), the cytotoxicity at 10 µM is -2.25%. In the case of `N#Cc1ccc(F)c(CN2CCCC2Cn2cnc3ccccc32)c1` (stereo not given), the cytotoxicity at 10 µM was determined as 0.224%. With `CCC(CC)C(=O)NS(=O)(=O)CCc1ccccc1`, the cytotoxicity at 10 µM stood at 1.76%. To `NC(=O)C1CCN(CC(=O)NCCc2c(F)cccc2F)CC1` belongs -7.14%; to `CC1(C)CN(C(=O)c2cnc(CN3CCCC3)s2)CC[C@]1(C)O`, -15.1%.

With `CC1(C)Cc2nc(C(C)(C)C)ncc2C(NC(=O)Cc2nnn[nH]2)C1` (stereo not given), the cytotoxicity at 10 µM is -3.67%. `CCN1CCN(C[C@@H]2CN(c3ncccc3F)C[C@@H]2CO)CC1`: the cytotoxicity at 10 µM was -6.45%. `CS(=O)(=O)CCC(=O)Nc1cnn(-c2ccccc2Cl)c1`: the cytotoxicity at 10 µM is -6.66%. In the case of `COc1cccc2c1OCC(CNC(=O)CSc1ccccn1)C2` (stereo not given), the cytotoxicity at 10 µM is -135%. With `Cc1ccccc1OCn1ccc(C(=O)NCCN2CCOCC2)n1`, the cytotoxicity at 10 µM stood at 8.02%. As for `CS(=O)(=O)N1CCCC12CCCN(C(=O)c1ccncc1)C2` (stereo not given), the cytotoxicity at 10 µM is -159%.

`COc1nn(C)cc1C(=O)NCC(OC)c1ccccc1C` (stereo not given): the cytotoxicity at 10 µM was -8.32%. With `Cc1ccc(N2CCc3c(CN(C)Cc4ccco4)cncc3C2)nn1`, the cytotoxicity at 10 µM was -6.57%. To `CC(C)C(=O)N1CCCC(c2cc(C(F)F)n3ncnc3n2)C1` (stereo not given) belongs 1.18%; to `Cc1cccc(NC(=O)C2CC(=O)n3cnnc3S2)c1` (stereo not given), 2.37%; to `CNC(=O)CCNC(=O)Nc1cccc(Cl)c1SC(F)F`, 1.29%.

With `c1cncc(CN2C[C@H]3CCC[C@@H](CNc4cnccn4)[C@H]3C2)c1`, the cytotoxicity at 10 µM is -2.1%. To `Cc1cn2nc(N(C)C3CCCN(c4cccnn4)C3)sc2n1` (stereo not given) belongs 4.29%.

Regarding `CCOC(=O)[C@@H]1CN2CCNC[C@@H]2[C@H]1c1ccccc1`, the cytotoxicity at 10 µM is 3.88%. As for `Cc1ccc(C(NC(=O)C2CC2)c2cccc(S(C)(=O)=O)c2)cc1` (stereo not given), the cytotoxicity at 10 µM was -9.8%.

Consider `CC(C)(CNC(=O)CCOc1cccc(F)c1)C(N)=O`, for which the cytotoxicity at 10 µM is -0.704%.

`COC(=O)c1sc(C(F)(F)F)cc1OC`: the cytotoxicity at 10 µM was 4.69%. Turning to `CC(=O)N1[C@H](CN(C)C)C[C@@H]2CN(C(=O)c3cncc(C)c3)CC[C@@H]21`, the cytotoxicity at 10 µM was 3.76%. On to `Cc1cccc(N(C)Cc2cc(=O)n3oc(C)cc3n2)c1`, for which the cytotoxicity at 10 µM is 0.14%. For `CCOCC(=O)N1CC[C@H]2O[C@@H](C)C[C@H]2C1`, the cytotoxicity at 10 µM is -67.9%. To `CCCC(C)C(=O)N1CCC(n2cccc2C(=O)OC)CC1` (stereo not given) belongs -10%; to `O=C(c1cncc(NCC2COc3ccccc3C2)n1)N1CCOCC1` (stereo not given), -3.37%. For `Cc1cc(NCCCOC(C)C)c2nncn2n1`, the cytotoxicity at 10 µM is 6.17%.
